Experiments:
Format in all cases: functional, cell-based
SW480 = test: Cytotoxicity against human SW480 cells after 48 hrs by MTT assay; settings: SW480, 48 h
In short: (§1)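 Cells grown in DMEM with 10% FBS, 5% CO2, 37 °C. Adherent lines plated and left to attach 12 h before dosing; suspension HL-60 plated immediately before dosing; starting density 1 × 10^5 cells/mL. Treated with 0.064, 0.32, 1.6, 8 and 40 μM in triplicate for 48 h; cisplatin as positive control. Viability by MTT; IC50 by Reed–Muench method.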

HL-60 = test: Cytotoxicity against human HL60 cells after 48 hrs by MTT assay; settings: HL-60, 48 h; in short: as §1
SMMC-7721 = test: Cytotoxicity against human SMMC7721 cells after 48 hrs by MTT assay; settings: SMMC-7721, 48 h; in short: as §1
MCF7 = test: Cytotoxicity against human MCF7 cells after 48 hrs by MTT assay; settings: MCF7, 48 h; in short: as §1
A549 = test: Cytotoxicity against human A549 cells after 48 hrs by MTT assay; settings: A549, 48 h; in short: as §1

## C=C(C)[C@@H]1CC[C@]2(C(=O)O)CC[C@]34C(=O)O[C@]5(CC[C@@H]3[C@@H]12)[C@@]4(C)CC[C@]12O[C@]51[C@@H](C)CC2(C)C [BREYNCEANOTHANOLIC ACID]
SW480
  IC50: 20 µM
HL-60
  IC50: 10.2 µM
SMMC-7721
  IC50: 14.3 µM
MCF7
  IC50: 12.7 µM
A549
  IC50: 14.5 µM

## C=C(C)[C@@H]1CC[C@]2(C(=O)O)CC[C@]3(C)[C@H](CC[C@@H]4[C@@]5(C)[C@H](C(=O)O)[C@H](O)C(C)(C)[C@@H]5CC[C@]43C)[C@@H]12 [EPICEANOTHIC ACID]
SW480
  IC50: > 40 µM
HL-60
  IC50: > 40 µM
SMMC-7721
  IC50: > 40 µM
MCF7
  IC50: > 40 µM
A549
  IC50: > 40 µM

## C=C(CC[C@@H](CO)[C@H]1CC[C@H]2C3=CC[C@H]4[C@H](C)[C@@H](O)[C@H](O)C[C@]4(C)[C@H]3CC[C@]12C)C(C)C [FRUTICOSIDE A]
SW480
  IC50: 18.4 µM
HL-60
  IC50: 3 µM
SMMC-7721
  IC50: 18.5 µM
MCF7
  IC50: 15.4 µM
A549
  IC50: 15.7 µM

## C=C(CC[C@@H](C(=O)O)[C@H]1CC[C@H]2C3=CC[C@H]4[C@H](C)[C@@H](O)[C@H](O)C[C@]4(C)[C@H]3CC[C@]12C)C(C)C [FRUTICOSIDE B]
SW480
  IC50: > 40 µM
HL-60
  IC50: > 40 µM
SMMC-7721
  IC50: > 40 µM
MCF7
  IC50: > 40 µM
A549
  IC50: > 40 µM

## C=C(CC[C@@H](C(=O)O)[C@H]1CC[C@H]2C3=CC[C@H]4[C@H](C)[C@@H](O[C@@H]5O[C@@H](C)[C@H](O)[C@@H](O)[C@@H]5O)[C@H](O)C[C@]4(C)[C@H]3CC[C@]12C)C(C)C [FRUTICOSIDE C]
SW480
  IC50: > 40 µM
HL-60
  IC50: > 40 µM
SMMC-7721
  IC50: > 40 µM
MCF7
  IC50: > 40 µM
A549
  IC50: > 40 µM

## C=C(CC[C@@H](C(=O)O)[C@H]1CC[C@H]2C3=CC[C@H]4[C@H](C)[C@@H](O[C@@H]5O[C@@H](C)[C@H](O)[C@@H](O)[C@@H]5O)[C@H](OC(C)=O)C[C@]4(C)[C@H]3CC[C@]12C)C(C)C [FRUTICOSIDE D]
SW480
  IC50: > 40 µM
HL-60
  IC50: > 40 µM
SMMC-7721
  IC50: > 40 µM
MCF7
  IC50: > 40 µM
A549
  IC50: > 40 µM

## C=C(CC[C@@H](C(=O)O)[C@H]1CC[C@H]2C3=CC[C@H]4[C@H](C)[C@@H](O[C@@H]5O[C@@H](C)[C@H](O)[C@@H](O)[C@H]5O)[C@H](OC(C)=O)C[C@]4(C)[C@H]3CC[C@]12C)C(C)C [FRUTICOSIDE E]
SW480
  IC50: > 40 µM
HL-60
  IC50: > 40 µM
SMMC-7721
  IC50: > 40 µM
MCF7
  IC50: > 40 µM
A549
  IC50: > 40 µM

## C=C(CC[C@@H](C(=O)S)[C@H]1CC[C@H]2C3=CC[C@H]4[C@H](C)[C@@H](O[C@@H]5O[C@@H](C)[C@H](O)[C@@H](O)[C@@H]5O)[C@H](OC(C)=O)C[C@]4(C)[C@H]3CC[C@]12C)C(C)C [FRUTICOSIDE F]
SW480
  IC50: > 40 µM
HL-60
  IC50: > 40 µM
SMMC-7721
  IC50: > 40 µM
MCF7
  IC50: > 40 µM
A549
  IC50: > 40 µM

## C/C=C(/CC[C@@H](C(=O)S)[C@H]1CC[C@H]2C3=CC[C@H]4[C@H](C)[C@@H](O[C@@H]5O[C@@H](C)[C@H](O)[C@@H](O)[C@@H]5O)CC[C@]4(C)[C@H]3CC[C@]12C)C(C)C [FRUTICOSIDE G]
SW480
  IC50: > 40 µM
HL-60
  IC50: > 40 µM
SMMC-7721
  IC50: > 40 µM
MCF7
  IC50: > 40 µM
A549
  IC50: > 40 µM

## C=C(C)[C@@H]1CC[C@]2(C(=O)O)CC[C@]3(C)[C@H](CC[C@@H]4[C@@]5(C)[C@H](C=O)[C@H](O)C(C)(C)[C@@H]5CC[C@]43C)[C@@H]12 [ZIZYBERANALIC ACID]
SW480
  IC50: > 40 µM
HL-60
  IC50: > 40 µM
SMMC-7721
  IC50: > 40 µM
MCF7
  IC50: > 40 µM
A549
  IC50: > 40 µM
